These results are taken from ChEMBL document CHEMBL1140696, “Effects of introduction of hydrophobic group on ribavirin base on mutation induction and anti-RNA viral activity” (2008).

Assay [1] deals with Enterovirus C. Put plainly: Incorporation of Poliovirus RNA dependent RNA polymerase into sym/sub-U primer. A digest of the protocol:
(§1)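 NTP was 10–250 µM; reactions ran 2 min at 30 °C and were quenched with EDTA. Products were resolved by 20% denaturing PAGE. Initial rates came from the elongated fraction, and kcat and KM from Lineweaver–Burk plots (mean ± SD, n = 3).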

The subject of assay [2] is Enterovirus C. Briefly: Incorporation of Poliovirus RNA dependent RNA polymerase into sym/sub-C primer. A digest of the protocol: as §1
Assay [3] concerns Enterovirus C. Briefly: Ratio of kcat/Km of Poliovirus RNA dependent RNA polymerase incorporation into sym/sub-C primer relative to control. Set-up: unit not given here.
The subject of assay [4] is Enterovirus C. Put plainly: Ratio of kcat/Km of Poliovirus RNA dependent RNA polymerase incorporation into sym/sub-U primer. Set-up: unit not given here.
Assay [5] relates to Enterovirus C. Put plainly: Antiviral activity against poliovirus infected HeLa S3 cells assessed as plaque formation at 0.5 mM relative to control. In kind it is functional. A digest of the protocol:
(§2)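 HeLa S3 cells (DMEM/F-12, 2% dialyzed FBS) were pretreated with nucleoside for 1 h at 37 °C in 1% DMSO final. Cells were infected with poliovirus (1 × 10⁶ PFU in PBS) for 15 min at 23 °C, then kept 6 h at 37 °C with nucleoside. Cell-associated virus was released by three freeze–thaw cycles and titred by plaque assay on HeLa S3 (1% low-melting agarose overlay, 2 days, crystal violet). Titre is given as % of untreated control.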

The subject of assay [6] is Enterovirus C. Put plainly: Antiviral activity against poliovirus infected HeLa S3 cells assessed as plaque formation at 2 mM. In kind it is functional. A digest of the protocol:
as §2

Molecules are shown by their SMILES.

By Km is commonly meant the concentration of substrate that gives half-maximal velocity. For orientation: kcat means the number of substrate molecules converted per active site and unit of time at saturation. In the case of `Nc1nc2c(ncn2[C@@H]2O[C@H](COP(=O)(O)OP(=O)(O)OP(=O)(O)O)[C@@H](O)[C@H]2O)c(=O)[nH]1`, in the assay with Enterovirus C [1], the Km is 56 µM and the kcat was 5 10^-4/s.

On to `NC(=O)c1nn([C@@H]2O[C@H](COP(=O)(O)OP(=O)(O)OP(=O)(O)O)[C@@H](O)[C@H]2O)cc1I`, for which the results for the Km in the assay on Enterovirus C [2] and in the assay with Enterovirus C [1] were 40 µM and 24 µM, respectively. Also, the kcat is 1.8 10^-4/s in the assay with Enterovirus C [2] and 4.7 10^-4/s in the assay with Enterovirus C [1]. In addition, the results for the kcat/Km in the assay with Enterovirus C [3] and in the assay on Enterovirus C [4] were 4.4 and 20, respectively.

In the case of `CC#Cc1cn([C@@H]2O[C@H](COP(=O)(O)OP(=O)(O)OP(=O)(O)O)[C@@H](O)[C@H]2O)nc1C(N)=O`, the Km in the assay with Enterovirus C [2] was 51 µM; with Enterovirus C [1], 35 µM. Further, the results for the kcat in the assay on Enterovirus C [2] and with Enterovirus C [1] were 1.3 10^-4/s and 3.1 10^-4/s, respectively. Further, the kcat/Km with Enterovirus C [3] was 2.6; with Enterovirus C [4], 9.1.

As to `Nc1ncnc2c1ncn2[C@@H]1O[C@H](COP(=O)(O)OP(=O)(O)OP(=O)(O)O)[C@@H](O)[C@H]1O`, in the assay with Enterovirus C [2], the Km is 110 µM and the kcat was 0.82 10^-4/s.

Turning to `NC(=O)c1ncn([C@@H]2O[C@H](CO)[C@@H](O)[C@H]2O)n1` [RIBAVIRIN], the Activity in the assay with Enterovirus C [5] came to 40%; with Enterovirus C [6] it was 4%.

Take `NC(=O)c1nn([C@@H]2O[C@H](CO)[C@@H](O)[C@H]2O)cc1I`: the Activity in the assay on Enterovirus C [5] is recorded as 76%; with Enterovirus C [6] it was 68%.

As to `CC#Cc1cn([C@@H]2O[C@H](CO)[C@@H](O)[C@H]2O)nc1C(N)=O`, the Activity was found to be 94% with Enterovirus C [5] and 57% in the assay on Enterovirus C [6].

Regarding `NC(=O)c1nn([C@@H]2O[C@H](CO)[C@@H](O)[C@H]2O)cc1C#Cc1ccccc1`, in the assay with Enterovirus C [5], the Activity was 122%.

As for `NC(=O)c1ncn([C@@H]2O[C@H](COP(=O)(O)OP(=O)(O)OP(=O)(O)O)[C@@H](O)[C@H]2O)n1`, the Km in the assay on Enterovirus C [2] was determined as 69 µM; in the assay with Enterovirus C [1] it was 34 µM. Also, the kcat with Enterovirus C [2] was 5.8 10^-4/s; with Enterovirus C [1], 3.7 10^-4/s.
